Assay results from ChEMBL document CHEMBL4020727, “Synthesis and biological evaluation of largazole zinc-binding group analogs” (Bioorg Med Chem, 2017).

Assays:
HCT-116 = assay: Cytotoxicity against human HCT116 cells assessed as reduction in cell viability after 48 hrs by MTT assay; format: functional, cell-based; conditions: HCT-116, 48 h
Procedure, shortened: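 Cells grown in DMEM with 10% FBS, 37 °C, 5% CO2; 1 × 10^4 cells per well plated and left 24 h, then exposed to a range of compound concentrations or vehicle (1% EtOH) for 48 h. Viability read by MTT.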

[1] = biological target: Histone deacetylase 5 (Homo sapiens) (UniProt Q9UQL6); assay: Inhibition of full length N-terminal GST-tagged human HDAC5 expressed in baculovirus infected Sf9 insect cells using BPS HDAC class 2a substrate at 10 uM after 30 mins by fluorescence assay relative to control
Histone deacetylase 5 (Homo sapiens), sequence (Q9UQL6 whole entry): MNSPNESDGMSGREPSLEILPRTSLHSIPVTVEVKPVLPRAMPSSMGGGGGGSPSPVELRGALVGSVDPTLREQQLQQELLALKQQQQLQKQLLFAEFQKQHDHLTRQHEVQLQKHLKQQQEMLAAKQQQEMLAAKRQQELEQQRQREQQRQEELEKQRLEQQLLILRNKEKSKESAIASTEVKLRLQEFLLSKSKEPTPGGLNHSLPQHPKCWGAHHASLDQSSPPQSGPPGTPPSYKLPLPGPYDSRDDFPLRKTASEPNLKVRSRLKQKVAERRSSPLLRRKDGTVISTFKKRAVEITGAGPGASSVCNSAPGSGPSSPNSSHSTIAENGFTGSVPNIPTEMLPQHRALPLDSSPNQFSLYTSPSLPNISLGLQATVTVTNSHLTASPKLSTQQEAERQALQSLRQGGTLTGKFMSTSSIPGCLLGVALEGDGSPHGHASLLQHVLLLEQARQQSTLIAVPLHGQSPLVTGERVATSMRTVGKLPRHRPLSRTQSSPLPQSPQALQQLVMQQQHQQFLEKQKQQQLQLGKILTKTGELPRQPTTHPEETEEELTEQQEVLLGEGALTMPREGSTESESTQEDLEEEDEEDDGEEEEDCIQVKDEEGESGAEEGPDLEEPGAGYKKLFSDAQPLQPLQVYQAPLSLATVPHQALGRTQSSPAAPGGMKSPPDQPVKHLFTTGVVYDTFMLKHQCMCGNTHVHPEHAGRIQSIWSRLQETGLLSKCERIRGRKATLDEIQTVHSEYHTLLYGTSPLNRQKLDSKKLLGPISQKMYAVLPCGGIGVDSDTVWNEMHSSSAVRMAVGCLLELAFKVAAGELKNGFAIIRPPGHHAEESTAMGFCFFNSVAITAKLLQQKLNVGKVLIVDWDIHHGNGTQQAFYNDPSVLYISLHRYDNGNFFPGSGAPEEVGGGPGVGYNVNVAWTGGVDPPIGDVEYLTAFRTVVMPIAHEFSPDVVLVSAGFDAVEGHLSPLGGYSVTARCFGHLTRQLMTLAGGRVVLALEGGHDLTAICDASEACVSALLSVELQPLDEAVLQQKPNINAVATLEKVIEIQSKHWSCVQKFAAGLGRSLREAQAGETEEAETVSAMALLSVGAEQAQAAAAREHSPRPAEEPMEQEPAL
Procedure, shortened: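 Run by a contract lab. Compound incubated with HDAC enzyme, substrate, bovine serum albumin and HDAC buffer in duplicate for 30 min at 37 °C. Quenched with HDAC developer, 15 min at room temperature, fluorescence read at ex 360/em 460 nm. Activity taken as (F−Fb)/(Ft−Fb) against blank and solvent control wells; IC50 from curve fitting.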

[2] = biological target: T1, Protein deacetylase HDAC6 (Homo sapiens, UniProt Q9UBN7); assay: Inhibition of full length N-terminal GST-tagged human HDAC6 expressed in baculovirus infected Sf9 insect cells using HDAC substrate 3 after 30 mins by fluorescence assay
T1 sequence (Q9UBN7 whole entry): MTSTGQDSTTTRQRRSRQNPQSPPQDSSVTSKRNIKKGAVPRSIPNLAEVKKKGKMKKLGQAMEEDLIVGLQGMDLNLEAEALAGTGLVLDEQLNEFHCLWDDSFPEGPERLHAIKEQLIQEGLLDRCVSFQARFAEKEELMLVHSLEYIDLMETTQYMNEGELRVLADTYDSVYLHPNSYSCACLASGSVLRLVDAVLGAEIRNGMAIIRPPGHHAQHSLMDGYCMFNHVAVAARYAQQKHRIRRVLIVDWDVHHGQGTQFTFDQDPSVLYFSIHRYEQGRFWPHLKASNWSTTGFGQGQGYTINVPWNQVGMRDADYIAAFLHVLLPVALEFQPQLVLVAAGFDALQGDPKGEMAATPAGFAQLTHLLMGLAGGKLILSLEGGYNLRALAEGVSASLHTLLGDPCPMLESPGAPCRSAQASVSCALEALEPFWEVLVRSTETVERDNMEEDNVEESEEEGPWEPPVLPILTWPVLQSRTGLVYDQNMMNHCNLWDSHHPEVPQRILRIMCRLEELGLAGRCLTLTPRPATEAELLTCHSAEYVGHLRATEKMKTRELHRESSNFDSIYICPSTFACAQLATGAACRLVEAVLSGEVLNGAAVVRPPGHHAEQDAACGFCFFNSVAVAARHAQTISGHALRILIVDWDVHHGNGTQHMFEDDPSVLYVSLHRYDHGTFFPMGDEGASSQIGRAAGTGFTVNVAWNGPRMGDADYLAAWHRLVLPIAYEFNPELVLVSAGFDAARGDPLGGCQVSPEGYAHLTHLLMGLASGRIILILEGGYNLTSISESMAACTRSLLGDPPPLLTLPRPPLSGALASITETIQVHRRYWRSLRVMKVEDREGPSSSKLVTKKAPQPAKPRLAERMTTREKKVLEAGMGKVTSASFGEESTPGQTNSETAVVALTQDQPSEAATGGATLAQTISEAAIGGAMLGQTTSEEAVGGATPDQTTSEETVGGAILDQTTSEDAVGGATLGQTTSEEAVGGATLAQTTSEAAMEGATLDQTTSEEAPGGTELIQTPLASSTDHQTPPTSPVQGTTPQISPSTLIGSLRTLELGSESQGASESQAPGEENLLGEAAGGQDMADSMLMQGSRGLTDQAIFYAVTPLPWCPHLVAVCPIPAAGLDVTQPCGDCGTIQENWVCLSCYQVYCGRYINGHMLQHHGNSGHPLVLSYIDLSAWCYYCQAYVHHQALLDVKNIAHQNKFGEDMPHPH
Procedure, shortened: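 Run by a contract lab. Compound incubated with HDAC enzyme, HDAC substrate, BSA and HDAC buffer, in duplicate, at 37 °C for 30 min. Quenched with HDAC developer, then 15 min at room temperature. Percent activity = (F−Fb)/(Ft−Fb), using blank and solvent-control wells. IC50 from curve fitting.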

## CC(C)[C@@H]1NC(=O)[C@]2(C)CSC(=N2)c2csc(n2)CNC(=O)C[C@@H](/C=C/CCC(=O)NO)OC1=O
HCT-116
  IC50: 3300 nM
[1]
  inhibition: 21%
[2]
  IC50: 600 nM

## CC(C)[C@@H]1NC(=O)[C@]2(C)CSC(=N2)c2csc(n2)CNC(=O)C[C@@H](/C=C/CCSCCS)OC1=O
HCT-116
  IC50: 1500 nM
[1]
  inhibition: 22%
[2]
  IC50: 2800 nM
